From ChEMBL document CHEMBL1140003, “Bivalent ligand approach on 4-[2-(3-methoxyphenyl)ethyl]-1-(2-methoxyphenyl)piperazine: synthesis and binding affinities for 5-HT(7) and 5-HT(1A) receptors” (Bioorg Med Chem, 2007)

What was measured:
[1] = molecular target: 5-hydroxytryptamine receptor 7 (Rattus norvegicus, UniProt P32305); assay: Displacement of [3H]LSD from rat recombinant 5HT7 receptor expressed in HEK293 cells; type: cell-based
In short: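 Membranes (30 µg) incubated 60 min at 37 °C with 2.5 nM [3H]LSD and 6–9 test concentrations in 50 mM Tris, 10 mM MgCl2, 0.5 mM EDTA, pH 7.4. Stopped by GF/A filtration (0.5% PEI pre-soak), cold-buffer washes; nonspecific binding defined by 10 µM 5-CT. Ki by nonlinear curve fit and Cheng–Prusoff; mean ± SEM of three experiments in triplicate.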

[2] = molecular target: 5-hydroxytryptamine receptor 1A (Homo sapiens) (UniProt P08908); assay: Displacement of [3H]-8-OH-DPAT from human recombinant 5HT1A receptor expressed in HEK293 cells
Chain of 5-hydroxytryptamine receptor 1A (Homo sapiens) (P08908 whole entry, looked up): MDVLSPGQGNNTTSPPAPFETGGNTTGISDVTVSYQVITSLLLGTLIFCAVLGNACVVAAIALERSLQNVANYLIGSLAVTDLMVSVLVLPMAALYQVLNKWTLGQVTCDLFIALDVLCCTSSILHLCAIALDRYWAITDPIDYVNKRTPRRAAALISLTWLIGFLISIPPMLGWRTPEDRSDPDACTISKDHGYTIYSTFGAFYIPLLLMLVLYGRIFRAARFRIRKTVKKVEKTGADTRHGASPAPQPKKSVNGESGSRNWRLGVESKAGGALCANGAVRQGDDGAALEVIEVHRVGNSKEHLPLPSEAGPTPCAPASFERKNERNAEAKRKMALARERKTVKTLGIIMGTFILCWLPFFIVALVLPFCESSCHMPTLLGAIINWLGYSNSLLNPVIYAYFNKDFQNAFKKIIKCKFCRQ

Chain of 5-hydroxytryptamine receptor 7 (P32305 whole entry): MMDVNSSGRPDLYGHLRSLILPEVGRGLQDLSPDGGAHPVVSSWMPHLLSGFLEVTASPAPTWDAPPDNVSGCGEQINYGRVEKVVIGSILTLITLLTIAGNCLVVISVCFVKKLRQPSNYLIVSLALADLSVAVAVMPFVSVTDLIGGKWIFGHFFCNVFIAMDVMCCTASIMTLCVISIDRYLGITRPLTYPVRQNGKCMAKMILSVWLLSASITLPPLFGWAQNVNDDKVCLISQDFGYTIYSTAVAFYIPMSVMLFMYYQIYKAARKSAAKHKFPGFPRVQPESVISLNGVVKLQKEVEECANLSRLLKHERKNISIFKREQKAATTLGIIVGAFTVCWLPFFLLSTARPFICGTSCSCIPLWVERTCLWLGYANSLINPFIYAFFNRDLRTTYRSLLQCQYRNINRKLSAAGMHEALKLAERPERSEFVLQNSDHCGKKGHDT

SMILES | Ki [1] | Ki [2]
COc1ccccc1N1CCN(CCc2cccc(OCCOc3cccc(CCN4CCN(c5ccccc5OC)CC4)c3)c2)CC1 | 41.1 nM | 2.2 nM
COc1ccccc1N1CCN(CCc2cccc(OC(=O)COCC(=O)Oc3cccc(CCN4CCN(c5ccccc5OC)CC4)c3)c2)CC1 | 43 nM | 2.74 nM
COc1ccccc1N1CCN(CCc2cccc(OCCCOc3cccc(CCN4CCN(c5ccccc5OC)CC4)c3)c2)CC1 | 25 nM | 5.6 nM
COc1ccccc1N1CCN(CCc2cccc(OCCCCOc3cccc(CCN4CCN(c5ccccc5OC)CC4)c3)c2)CC1 | 28.5 nM | 0.9 nM
COc1ccccc1N1CCN(CCc2cccc(OCCOCCOc3cccc(CCN4CCN(c5ccccc5OC)CC4)c3)c2)CC1 | 37 nM | 0.62 nM

The next lines start with the values.

Ki [1] | Ki [2] | SMILES
– | 253 nM | COc1ccccc1N1CCN(CCc2cccc(OCCCCCCCCCCCCOc3cccc(CCN4CCN(c5ccccc5OC)CC4)c3)c2)CC1
120 nM | 1.74 nM | COc1ccccc1N1CCN(CCc2cccc(OCCCCCOc3cccc(CCN4CCN(c5ccccc5OC)CC4)c3)c2)CC1
42.6 nM | 1.6 nM | COc1ccccc1N1CCN(CCc2cccc(OCCCCCCOc3cccc(CCN4CCN(c5ccccc5OC)CC4)c3)c2)CC1
573 nM | 4.8 nM | COc1ccccc1N1CCN(CCc2cccc(OCCCCCCCCOc3cccc(CCN4CCN(c5ccccc5OC)CC4)c3)c2)CC1
258 nM | 28.3 nM | COc1ccccc1N1CCN(CCc2cccc(OCCCCCCCCCCOc3cccc(CCN4CCN(c5ccccc5OC)CC4)c3)c2)CC1
